NR3A LBD binder: modulates the human NR3A ligand-binding domain | Tm shift relative to glycine control, % at 25 µM | 340,000 tested, 2.5% active | NR3A LBD differential scanning fluorimetry, Tm shift; 0% = protein alone, 100% = glycine-bound protein;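 active = melting temperature shift of at least 10% of the positive control shift, at one fixed dose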
Tb MetRS inh: Trypanosoma brucei MetRS inhibition; inhibition, % at 11.9 µM; 360,000 tested, 0.4% active; purified T. brucei MetRS, ATP depletion, Kinase-Glo luminescence;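 active = inhibition above a per-plate cutoff of the control wells' mean inhibition plus 3 SD, cut at about 5.5% in these data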
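Test system: purified T. brucei MetRS enzyme. Also added: ATP, methionine and E. coli bulk tRNA substrates. Compound: 11.9 µM single point. Schedule: 15 min enzyme-compound preincubation, 2 h reaction, 10 min detection, 25 °C. Signal: luciferase luminescence of residual ATP, Kinase-Glo. Evaluation: percent inhibition versus plate control medians. Controls: DMSO wells, low control.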
MPTP inh: inhibitors of mitochondrial permeability transition pore; inhibition, % at 10 µM; AID 602449; isolated mouse mitochondria, Ca2+ swelling absorbance, 30 min; 360,000 tested, 1.4% active;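 active = inhibition of 50% or more, scaled per plate between neutral and stimulator controls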
WT yeast gro inh: growth inhibition of WT yeast, mitochondrial fusion screen. mitochondrial fusion phenotypic screen, WT strain. inhibition, % at 10 µM. 190,000 tested, 2.1% active. AID 1362; in the data active = inhibition above about 58%; tested in S. cerevisiae
CHOP inhibitor: inhibitors of CHOP induction in ER stress response; CHO-K1 CHOP-promoter luciferase, tunicamycin-induced, 15-18 h; inhibition, % at 10 µM; 220,000 tested, 3.8% active;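 active = compounds that reduced the stress-induced luciferase reporter signal by more than about 70% of percent inhibition, limit read from the data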
EBV gp42 block: EBV gp42 inhibition; Q1HVG2; Fluorescence polarization binding assay, mP read-out; inhibition, % (tested at 21.74 µM); 220,000 tested, 0.42% active; AID 1085; in the data active = inhibition above about 50%
Target sequence (Q1HVG2 whole entry, looked up): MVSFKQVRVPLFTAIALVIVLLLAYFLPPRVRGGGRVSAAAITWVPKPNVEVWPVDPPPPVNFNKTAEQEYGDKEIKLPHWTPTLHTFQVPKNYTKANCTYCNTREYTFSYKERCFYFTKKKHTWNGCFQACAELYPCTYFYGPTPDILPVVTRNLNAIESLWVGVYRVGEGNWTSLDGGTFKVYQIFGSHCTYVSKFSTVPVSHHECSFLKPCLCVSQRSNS
CHOP confirm: confirmation of CHOP induction inhibitors; AID 504437; 2,100 tested, 45% active; inhibition, % at 10 µM; CHO-CHOP promoter luciferase reporter, tunicamycin-induced, luminescence; shares compounds with CHOP inhibitor;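 active = mean of three repeat readings of reporter signal inhibition above a set limit, cut at about 70% in these data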
Large screens that a line does not name were inactive (follow-up assays come after a bar, where shown). The list is not random: actives were taken first. Their share in the collection is about 6.4%.

Nn1c(SCC(=O)Nc2ccc3c(c2)OCCO3)nnc1-c1cccnc1	none (no result: WT yeast gro inh, CHOP inhibitor, EBV gp42 block)
CCOc1ccc(C(F)(F)F)cc1NC(=O)COc1ccc(C(F)(F)F)cc1[N+](=O)[O-]	none
O=C(COC(=O)c1cccc(NC(=O)c2ccco2)c1)c1ccc(Br)cc1	CHOP inhibitor 105 | CHOP confirm inactive
Cc1ccc(C2=NN(C(=O)CN3CCN(C4CCS(=O)(=O)C4)CC3)C(c3ccco3)C2)cc1 (stereo not given)	none (no result: WT yeast gro inh, CHOP inhibitor, EBV gp42 block)
COc1ccc(NC(=O)CN(C)C(=O)c2ccc(N3CCCCCC3)c([N+](=O)[O-])c2)cc1	none (no result: WT yeast gro inh, CHOP inhibitor, EBV gp42 block)
O=C(C=Cc1ccccc1Cl)c1ccccc1	none (no result: WT yeast gro inh, CHOP inhibitor, EBV gp42 block)
Cc1ccc(-c2ccc(/C=C(\C#N)C(=O)Nc3cc(C)nn3-c3ccccc3)o2)cc1	CHOP inhibitor 104, EBV gp42 block 120 (no result: NR3A LBD binder, Tb MetRS inh, MPTP inh) | CHOP confirm 89
CCOC(=O)C1=C(c2ccccc2)OC(N)=C(C#N)C1c1cccnc1 (stereo not given)	none
Cc1ccc(Cn2nnc(C(=O)Nc3cc(C)ccc3C)c2N)cc1	none
N#C/C(=C/c1ccc2c(c1)OCO2)C(=O)NCCc1c[nH]c2ccccc12	none
CC1(C(=O)NS(=O)(=O)C2CC2)CCCN(C(=O)Cc2ccc(F)cc2)C1 (stereo not given)	none (no result: NR3A LBD binder, WT yeast gro inh, CHOP inhibitor, EBV gp42 block)
O=C(CNc1cccc2ccccc12)N/N=C/C(Br)=C/c1ccccc1	NR3A LBD binder 16, WT yeast gro inh 72, CHOP inhibitor 106 | CHOP confirm inactive
Cc1cc(C)n(CC(O)Cn2c3ccccc3c3ccccc32)c(=O)n1 (stereo not given)	none
COc1cc(C(=O)Nc2ccncc2)cc(OC)c1OC	none
NC(=O)CC(NC(=O)Cc1cccc2ccccc12)c1ccc(NCCOc2ccccc2)c([N+](=O)[O-])c1 (stereo not given)	CHOP inhibitor 101 (no result: WT yeast gro inh) | CHOP confirm 112
N#CC1=C(N)Oc2cc(N)ccc2C1c1ccccc1Cl (stereo not given)	none (no result: WT yeast gro inh, CHOP inhibitor, EBV gp42 block)
CCCCc1ccc(Nc2nc(CCC)cc(=O)[nH]2)cc1	CHOP inhibitor 107 | CHOP confirm 98
O=C(/C=C/c1ccc(-c2ccccc2)o1)c1ccccc1	CHOP inhibitor 98 | CHOP confirm inactive
CCNC(=O)c1c(NC(=O)c2cc(-c3cc(C)ccc3O)n[nH]2)sc2c1CCCC2	CHOP inhibitor 101 | CHOP confirm 106
O=C(O)COCC(=O)NCc1nc(-c2ccc(C(F)(F)F)cc2)no1	none (no result: WT yeast gro inh)
CCOC(=O)C1=C(N)Oc2c(c(=O)[nH]c3ccccc23)C1c1ccccc1 (stereo not given)	CHOP inhibitor 97 | CHOP confirm inactive
Oc1[nH]c2ccccc2c1N=Nc1ccc(F)cc1	CHOP inhibitor 97 | CHOP confirm inactive
Cc1cc2c([nH]c3ccccc32)c2c1OC(C)(C)C=C2	NR3A LBD binder 16, CHOP inhibitor 98 (no result: WT yeast gro inh) | CHOP confirm 97
CCCn1c(N2CCC(Cc3ccccc3)CC2)nc2c1c(=O)[nH]c(=O)n2C	WT yeast gro inh 68
Fc1cccc(/C=N/NC(=S)Nc2ccccc2Cl)c1	CHOP inhibitor 104 | CHOP confirm inactive
CCCC(=O)Nc1ccc(-c2csc(-c3cccnc3)n2)cc1	none (no result: WT yeast gro inh, CHOP inhibitor, EBV gp42 block)
Nc1c(N(C(=O)Nc2ccc(Cl)c(Cl)c2)C2CCCC2)c(=O)[nH]c(=O)n1Cc1ccccc1	CHOP inhibitor 103 | CHOP confirm 115
C/C(=N\NC(=O)c1cc(-c2cccc([N+](=O)[O-])c2)n[nH]1)c1ccccc1O	NR3A LBD binder 26, CHOP inhibitor 94
Cc1cccc(/C=C/C(=O)c2cc(Br)ccc(=O)c2O)c1	CHOP inhibitor 102 | CHOP confirm 100
Cc1cccc(Oc2ccccc2NC(=O)c2cnccn2)c1	CHOP inhibitor 99 | CHOP confirm inactive
Cc1cc(C(=O)OCC(=O)c2ccc(Br)s2)no1	none
CC(=O)Nc1ccc2nc(NC(=O)COc3ccccc3)sc2c1	none
CN(Cc1ccc(Cl)cc1)C(=O)CCl	CHOP inhibitor 104 | CHOP confirm inactive
CCOc1ccc(CCNC(=O)CSc2cc(=O)n(C)c3cc(Cl)ccc23)cc1OCC	none
O=C(CSc1ncnc2[nH]ncc12)Nc1nc(-c2ccc(F)c(F)c2)cs1	NR3A LBD binder 20, CHOP inhibitor 99 | CHOP confirm 116
O=C(Nc1ccc2c(c1)C(=O)c1ccccc1-2)c1ccccc1	NR3A LBD binder 17.7 (no result: WT yeast gro inh, CHOP inhibitor, EBV gp42 block)
C=C[C@@]1(C)CC(=O)[C@]2(O)[C@@]3(C)[C@@H](O)CCC(C)(C)[C@@H]3[C@H](O)[C@H](OC(C)=O)[C@@]2(C)O1	none (no result: WT yeast gro inh, CHOP inhibitor, EBV gp42 block)
COc1cc(NC(=O)CSc2ccc3c(c2)OCCO3)cc(OC)c1OC	none
COc1ccc(NC(=O)c2cc3c(=O)n(C)c4ccccc4c3n2C)cc1Cl	CHOP inhibitor 101 (no result: WT yeast gro inh) | CHOP confirm inactive
Cc1c(Br)c([N+](=O)[O-])nn1CC(=O)Nc1ccc(C(C)C)cc1	CHOP inhibitor 96 | CHOP confirm inactive
CC1(C)CC(=O)C2=C(C1)N(CCN1CCOCC1)C1=C(C(=O)CC(C)(C)C1)C2c1cccc(Cl)c1	none
Cc1ccc(OCC(=O)Nc2sc3c(c2C#N)CCC3)cc1	none
O=C(Nc1ccc(Cl)c(C(F)(F)F)c1)NC1CC2CCCC(C1)N2Cc1ccccc1 (stereo not given)	CHOP inhibitor 101 (no result: Tb MetRS inh, MPTP inh) | CHOP confirm 98
Cc1ccc(C)c(-n2nnnc2Sc2nnnn2-c2ccccc2)c1	none (no result: CHOP inhibitor) | CHOP confirm inactive
Cc1onc(-c2ccccc2)c1C(=O)OCC(=O)Nc1ccc(C#N)cc1	none (no result: WT yeast gro inh, CHOP inhibitor, EBV gp42 block)
COc1ccc(NC(=O)/C(Cl)=C(/Cl)S(=O)(=O)Cc2ccc(C)cc2)cn1	none (no result: CHOP inhibitor) | CHOP confirm 118
Cc1ccccc1CNc1ccc(C(CC(N)=O)NC(=O)c2ccc(Br)cc2)cc1[N+](=O)[O-] (stereo not given)	CHOP inhibitor 103 (no result: WT yeast gro inh) | CHOP confirm inactive
COc1cc(OC)nc(NC(=O)CSc2nc3ccccc3[nH]2)n1	none
Cn1cc(Cl)c(C(=O)Nc2nc3ccccc3s2)n1	none
CCN1CCN(CC(=O)Nc2ccc(C)cc2C)C(=O)C1=O	none
CCOC(=O)c1c(C(C)(C)C)oc2ccc(O)cc12	CHOP inhibitor 104 | CHOP confirm 106
N#Cc1ccc(N/N=C/c2cn(-c3ccccc3)nc2-c2ccccc2)c([N+](=O)[O-])c1	CHOP inhibitor 83
COc1cc(Cl)c(C)cc1NC(=O)c1cc(S(=O)(=O)N(C)C)ccc1N1CCCC1	none
Cc1ccc2nc(NC(=O)CN(C)S(=O)(=O)c3ccc(Br)s3)sc2c1	CHOP inhibitor 102 | CHOP confirm inactive
Cc1cccc(C(=O)NNC(=O)c2ccccc2)c1	none
CC(C)C[C@@H](CO)N1CCN(Cc2cccc(C#N)c2)CCC1=O	none (no result: WT yeast gro inh, CHOP inhibitor, EBV gp42 block)
CN1/C(=C\C(=O)c2cccnc2)C(C)(C)c2ccccc21	none
O=C(Nc1ccccc1Cl)C1C(c2ccccc2)C1(Cl)Cl (stereo not given)	none (no result: WT yeast gro inh, CHOP inhibitor, EBV gp42 block)

Screening data as filed in PubChem BioAssay.
